The source made the active and inactive calls. The calls are words filed in the database; no cut-off is given here.

This passage reports Blood sugar lowering results from ChEMBL document CHEMBL1123180, “Improved glucose tolerance in rats treated with oxazolidinediones” (1986).

Experiment [1] has as its system Rattus norvegicus. Kind of experiment: Ability to lower blood sugar level at the dose of 2.5 mg/kg in fasted rats, by using glucose tolerance test(GTT). Type of experiment: functional. In a few lines:
(§1)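 Male albino rats, groups of five or six, fasted 18–24 h. Glucose 1 g/kg given ip; test drug (0.1 to 100 mg/kg) or water (controls) given orally. Tail-vein blood sampled over 0–3 h; glucose (mg/100 mL) measured by Autoanalyser ferricyanide method. Value is percent lowering of blood glucose vs controls at 0.5 h; a lowering of ≥9% is needed for P = 0.05.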

Experiment [2] deals with Rattus norvegicus. Put plainly: Ability to lower blood sugar level at the dose of 10 mg/kg in fasted rats, by using glucose tolerance test(GTT). In kind it is functional. A digest of the protocol: as §1
In experiment [3] the test system is Rattus norvegicus. Put plainly: Compound was tested for the ability to lower blood sugar level at the dose of 25 mg/kg in rats, by using glucose tolerance test(GTT). Type of experiment: functional. In a few lines:
as §1

Experiment [4] relates to Rattus norvegicus. Put plainly: Ability to lower blood sugar level at the dose of 100 mg/kg in fasted rats, by using glucose tolerance test(GTT). Type of experiment: functional. A digest of the protocol:
as §1

For experiment [5], the system named is Rattus norvegicus. Kind of experiment: Compound was tested for the ability to lower blood sugar level at the dose of 50 mg/kg in fasted rats, by using glucose tolerance test(GTT). In kind it is functional. In a few lines:
as §1

Experiment [6] has as its system Rattus norvegicus. Kind of experiment: Compound was tested for the ability to lower blood sugar level at the dose of 1 mg/kg in fasted rats, by using glucose tolerance test(GTT). In kind it is functional. A digest of the protocol:
as §1

The subject of experiment [7] is Rattus norvegicus. Put plainly: Compound was tested for the ability to lower blood sugar level at the dose of 0.63 mg/kg in fasted rats, by using glucose tolerance test(GTT). Type of experiment: functional. In a few lines:
as §1

Experiment [8] relates to Rattus norvegicus. Kind of experiment: Compound was tested for the ability to lower blood sugar level at the dose of 10 mg/kg in fasted rats, by using glucose tolerance test(GTT); NA=Inactive. Type of experiment: functional, organism-based. The arrangement: dose 10 mg/kg. In a few lines:
as §1

The subject of experiment [9] is Rattus norvegicus. Put plainly: Compound was tested for the ability to lower blood sugar level at the dose of 25 mg/kg in fasted rats, by using glucose tolerance test(GTT). Type of experiment: functional. A digest of the protocol:
as §1

Experiment [10] deals with Rattus norvegicus. Put plainly: Compound was tested for the ability to lower blood sugar level at the dose of 25 mg/kg in fasted rats, by using glucose tolerance test(GTT); NA=Inactive. Type of experiment: functional, organism-based. The arrangement: dose 25 mg/kg. In a few lines: as §1
For experiment [11], the system named is Rattus norvegicus. Put plainly: Compound was tested for the ability to lower blood sugar level at the dose of 100 mg/kg in fasted rats, by using glucose tolerance test(GTT). In kind it is functional. In a few lines: as §1
Experiment [12] relates to Rattus norvegicus. Kind of experiment: Compound was tested for the ability to lower blood sugar level at the dose of 100 mg/kg in fasted rats, by using glucose tolerance test(GTT); NA=Inactive. In kind it is functional, organism-based. The arrangement: dose 100 mg/kg. A digest of the protocol:
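Male albino rats (groups of five or six) fasted 18–24 h, given glucose 1 g/kg ip plus oral drug (range 0.1–100 mg/kg) or water for controls. Tail-vein blood glucose sampled over 0–3 h, read by ferricyanide autoanalyser method. Value is percent blood glucose lowering vs controls at 0.5 h; ≥9% lowering needed for significance at P = 0.05.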

The subject of experiment [13] is Rattus norvegicus. Put plainly: Ability to lower blood sugar level at the dose of 25 mg/kg in fasted rats, by using glucose tolerance test(GTT).

For `COc1ccc(C)cc1C1OC(=O)NC1=O` (centres undefined), the Blood sugar lowering in [1] worked out at 10%; in [2] it was 21%. For `O=C1NC(=O)C(c2ccccc2)O1` (centres undefined) [PEMOLINE DIONE], the Blood sugar lowering worked out at 13% in [2], 26% in experiment [3] and 35% in experiment [4].

Take `O=C1NC(=O)C(c2ccc(Cl)cc2)O1` (centres undefined): the Blood sugar lowering in [5] is given as 12%. The compound `COc1ccc(Cl)cc1C1OC(=O)NC1=O` (centres undefined) gave a Blood sugar lowering in [6] of 12%. The compound `COc1cccc(C2OC(=O)NC2=O)c1OC` (centres undefined) displayed a Blood sugar lowering in experiment [5] of 12%. `COc1cccc(Cl)c1C1OC(=O)NC1=O` (centres undefined): the Blood sugar lowering in [7] is given as 11%. In the case of `C/C=C/Oc1cccc(Cl)c1C1OC(=O)NC1=O` (centres undefined), the Blood sugar lowering result in experiment [8] is “inactive”.

Take `COc1ccc([N+](=O)[O-])cc1C1OC(=O)NC1=O` (centres undefined): the Blood sugar lowering in experiment [9] came out at 17%. Regarding `COc1cccc(F)c1C1OC(=O)NC1=O` (centres undefined), the Blood sugar lowering in experiment [6] came to 11%.

As to `O=C1NC(=O)C(c2ccccc2)S1` (centres undefined), the Blood sugar lowering result in experiment [10] is “inactive”. Besides, the Blood sugar lowering in experiment [11] is given as 34%. For the compound `NC1=NC(=O)C(c2ccccc2)O1` (centres undefined), the Blood sugar lowering result in [12] is “inactive”.

In experiment [11], `O=C1NC(=S)OC1c1ccccc1` (centres undefined) showed a Blood sugar lowering of 17%. In the case of `COc1ccc(S(N)(=O)=O)cc1C1OC(=O)NC1=O` (centres undefined), the Blood sugar lowering entry in experiment [8] is “inactive”. Consider `COc1ccc(F)cc1C1OC(=O)NC1=O` (centres undefined), for which, in [1], the Blood sugar lowering was 15%.

`COc1cccc([N+](=O)[O-])c1C1OC(=O)NC1=O` (centres undefined) displayed a Blood sugar lowering in [13] of 10%.
